Source: ChEMBL document CHEMBL1155046, “Chemical constituents of Aristolochia constricta: antispasmodic effects of its constituents in guinea-pig ileum and isolation of a diterpeno-lignan hybrid” (2008)

Columns and labels:
[1] = test system: Ileum; experiment: Antispasmodic activity in guinea pig ileum assessed as inhibition of electrically-induced smooth muscle contraction; assay type: functional, Cavia porcellus
Procedure, shortened: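 Male albino guinea-pig ileum (300-450 g) held under 1 g tension in Krebs-Henseleit at 38.5 °C, gassed 95% O2/5% CO2. Transmural stimulation through platinum ring electrodes: supramaximal 38.6 V, 0.2 Hz, 0.3 ms square pulses. Once twitch was stable, compounds added cumulatively at 10, 30, 100 µM. Isotonic recording, contraction as % of control. IC50 calculated. Mean ± SEM from 4-5 animals. DMSO vehicle <1% final.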

[2] = test system: Ileum; experiment: Antispasmodic activity in guinea pig ileum assessed as inhibition of acetylcholine-induced smooth muscle contraction; assay type: functional, Cavia porcellus
Procedure, shortened: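 Ileum from male albino guinea pigs (300-450 g) in Krebs-Henseleit solution, 1 g tension, 10 mL bath, 38.5 °C, 95% O2/5% CO2. After 0.5 h equilibration, checked with 3 µM ACh three times. Samples (10, 30, 100 µM) added noncumulatively 20 min before 3 µM ACh. Contraction recorded isotonically, expressed as % of untreated ACh height. IC50 calculated. Mean ± SEM, 4-5 animals. DMSO <1% final.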

Row | SMILES | IC50 [1] | IC50 [2]
1 | CC1(C)CCC[C@]2(C)[C@@H]1CC[C@]13C=C(COC4OC[C@H](Cc5ccc6c(c5)OCO6)[C@H]4Cc4ccc5c(c4)OCO5)[C@@H](CC[C@H]12)C3 (some centres undefined) | > 100 µM | > 100 µM
2 | C=C1C[C@@]23CC[C@H]4[C@@](C)(CCC[C@]4(C)C(=O)O)[C@@H]2CCC1C3 | 28.2 µM | 25.4 µM
3 | CC1(C)CCC[C@]2(C)[C@@H]1CC[C@]13C=C(CO)[C@@H](CC[C@H]12)C3 | 34.1 µM | > 100 µM
4 | CC1(C)CCC[C@]2(C)[C@@H]1CC[C@@]13C[C@H](CC[C@H]12)[C@@](O)(CO)C3 | > 100 µM | > 100 µM
5 | COc1cc2c(cc1C)C(=O)CCC2C (single isomer, unassigned; (+)) | > 100 µM | 89.8 µM
6 | COc1cccc2c1cc([N+](=O)[O-])c1c(C(=O)O)cc3c(c12)OCO3 [ARISTOLOCHIC ACID] | 64 µM | > 100 µM
7 | COc1ccc(CCN(C)CCCC(C#N)(c2ccc(OC)c(OC)c2)C(C)C)cc1OC (centres undefined) [VERAPAMIL] | 0.25 µM | 0.28 µM

Further lines, results first:

Row | IC50 [1] | IC50 [2] | SMILES
8 | 51.6 µM | 23.6 µM | O[C@H]1OC[C@H](Cc2ccc3c(c2)OCO3)[C@H]1Cc1ccc2c(c1)OCO2
9 | 52.8 µM | 39.5 µM | COc1cc(C[C@H]2CO[C@@H](O)[C@@H]2Cc2ccc3c(c2)OCO3)ccc1O
10 | 58.3 µM | 26.8 µM | COc1cc(C[C@H]2C(=O)OC[C@@H]2Cc2ccc3c(c2)OCO3)ccc1O
11 | > 100 µM | 40.4 µM | OC[C@H](Cc1ccc2c(c1)OCO2)[C@H](CO)Cc1ccc2c(c1)OCO2 [DIHYDROCUBEBIN]
12 | 69.8 µM | 27.3 µM | O=C1OC[C@H](Cc2ccc3c(c2)OCO3)[C@H]1Cc1ccc2c(c1)OCO2 [HINOKININ]
